Laboratory results as given in ChEMBL document CHEMBL4396949, “Anti-cancer potential of novel glycosylated 1,4-substituted triazolylchalcone derivatives” (Bioorg Med Chem Lett, 2019).
The source made the active and inactive calls. No cut-off for these calls is given here.

How the values were obtained:
MDA-MB-468 [1] = experiment: Induction of mitochondrial ROS production in human MDA-MB-468 cells at 40 to 60 uM incubated for 24 hrs by MitoSox red dye based fluorescence microscopic method; format: functional, cell-based
Procedure, shortened: (§1)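 MitoSOX Red, a live-cell mitochondria-targeted superoxide probe, after exposure to 40 and 60 µM; read by fluorescence microscopy and spectrophotometric fluorescence intensity; H2O2 positive control.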

MDA-MB-468 [2] = experiment: Induction of cell cycle arrest in human MDA-MB-468 cells assessed as increase in accumulation at sub G1 phase at 60 uM by PI staining based FACS analysis relative to control; format: functional
Procedure, shortened: (§2)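 Cells exposed to 20, 40 and 60 µM; cell cycle distribution by FACS, with sub-G1 population quantified as a measure of apoptosis.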

MDA-MB-468 [3] = experiment: Induction of DNA fragmentation in human MDA-MB-468 cells assessed as apoptotic cells at 40 to 60 uM incubated for 12 hrs by DAPI staining based fluorescence microscopic method; format: functional, cell-based
Procedure, shortened: (§3)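 Nuclear morphology by DAPI staining and fluorescence microscopy; apoptotic (fragmented, polynuclear) nuclei counted and expressed as percent apoptotic cells versus untreated control; H2O2 positive control.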

MDA-MB-468 [4] = experiment: Induction of apoptosis in human MDA-MB-468 cells assessed as increase in bax protein expression at 40 to 60 uM by Western blot analysis; format: functional, cell-based
WI-38 = experiment: Induction of apoptosis in human WI38 cells at 20 to 60 uM incubated for 24 hrs by annexin V-FITC and PI staining based flow cytometric analysis; format: cell-based; conditions: wi-38, 24 h
Procedure, shortened: (§4)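 Cells treated at 0, 20, 40 and 60 µM for 24 h, stained with Annexin V-FITC/PI and analysed by flow cytometry; apoptotic cell percentage quantified from dot plots.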

MCF7 [5] = experiment: Induction of cell cycle arrest in human MCF7 cells assessed as increase in accumulation at sub G1 phase at 60 uM by PI staining based FACS analysis relative to control; format: functional; procedure, shortened: as §2
MDA-MB-468 [6] = experiment: Induction of apoptosis in human MDA-MB-468 cells assessed as increase in cleaved caspase-3 protein expression at 40 to 60 uM by Western blot analysis; format: functional, cell-based
MCF7 [7] = experiment: Induction of mitochondrial ROS production in human MCF7 cells at 40 to 60 uM incubated for 24 hrs by MitoSox red dye based fluorescence microscopic method; format: functional, cell-based; procedure, shortened: as §1
[8] = Antiproliferative activity against human WI38 cells incubated for 24 hrs by MTT assay; format: cell-based, WI-38; conditions: read-out: LD50
Procedure, shortened: (§5)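 Cells exposed to compounds at […]; viability read by MTT assay. LD50 derived from concentration-response. MDA-MB-468: triple-negative (ER-, PR-, HER2-) breast cancer. MCF-7: ER+, PR+, HER2- breast cancer. WI-38: non-cancerous lung fibroblasts. Selectivity index taken as WI-38 LD50 divided by cancer-cell LD50.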

MCF7 [9] = experiment: Induction of apoptosis in human MCF7 cells assessed as increase in apoptotic cells incubated for 24 hrs by annexin V-FITC and PI staining based flow cytometric analysis; format: functional, cell-based; procedure, shortened: as §4
MDA-MB-468 [10] = experiment: Antiproliferative activity against human MDA-MB-468 cells incubated for 24 hrs by MTT assay; format: functional; conditions: MDA-MB-468, 24 h, read-out: LD50 (the source's name); procedure, shortened: as §5
MDA-MB-468 [11] = experiment: Induction of apoptosis in human MDA-MB-468 cells assessed as increase in apoptotic cells at 60 uM incubated for 24 hrs by annexin V-FITC and PI staining based flow cytometric analysis relative to control; format: functional; procedure, shortened: as §4
MCF7 [12] = experiment: Induction of ROS production in human MCF7 cells assessed as increase in green intensity incubated for 12 hrs by DCFDA staining based microscopic analysis; format: functional, cell-based
Procedure, shortened: (§6)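 Cells exposed to 0, 20, 40 and 60 µM for 12 h, then loaded with DCFDA (100 µM) for 30 min; green fluorescence assessed by microscopy with image quantitation, plus spectrophotometric fluorescence intensity; H2O2 positive control.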

MCF7 [13] = experiment: Disruption of mitochondrial membrane potential in human MCF7 cells assessed as shift of fluorescence from red to green by JC1 staining based fluorescent microscopic method; format: functional, cell-based
Procedure, shortened: (§7)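 JC-1 staining with fluorescence imaging; mitochondrial permeability transition read as a red-to-green shift (fall in red/green ratio), quantified from images; H2O2 as positive control.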

MDA-MB-468 [14] = experiment: Induction of ROS production in human MDA-MB-468 cells assessed as increase in green intensity incubated for 12 hrs by DCFDA staining based microscopic analysis; format: functional, cell-based; procedure, shortened: as §6
MCF7 [15] = experiment: Induction of DNA fragmentation in human MCF7 cells assessed as apoptotic cells at 40 to 60 uM incubated for 12 hrs by DAPI staining based fluorescence microscopic method; format: functional, cell-based; procedure, shortened: as §3
[16] = Selectivity index, ratio of LD50 for human WI38 cells to LD50 for human MCF7 cells; format: toxicity; conditions: WI38 cells and MCF7 cells, read-out: Selectivity Index
Procedure, shortened: (§8)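 MTT cytotoxicity after exposure to […] in MDA-MB-468, MCF-7 and WI-38 fibroblasts; LD50 determined per line; selectivity index calculated as WI-38 LD50 divided by cancer-cell LD50.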

MDA-MB-468 [17] = experiment: Induction of apoptosis in human MDA-MB-468 cells assessed as decrease in bcl2 protein expression at 40 to 60 uM by Western blot analysis; format: functional, cell-based
MCF7 [18] = experiment: Induction of DNA fragmentation in human MCF7 cells assessed as formation of polynuclear fragmentation at 40 to 60 uM incubated for 12 hrs by DAPI staining based fluorescence microscopic method; format: functional, cell-based; procedure, shortened: as §3
MCF7 [19] = experiment: Induction of DNA fragmentation in human MCF7 cells assessed as apoptotic cells at 60 uM incubated for 12 hrs by DAPI staining based fluorescence microscopic method relative to control; format: functional; procedure, shortened: as §3
MCF7 [20] = experiment: Induction of apoptosis in human MCF7 cells assessed as increase in apoptotic cells at 60 uM incubated for 24 hrs by annexin V-FITC and PI staining based flow cytometric analysis relative to control; format: functional; procedure, shortened: as §4
MCF7 [21] = experiment: Antiproliferative activity against human MCF7 cells incubated for 24 hrs by MTT assay; format: functional; conditions: MCF7, 24 h, read-out: LD50 (the source's name); procedure, shortened: as §5
[22] = Selectivity index, ratio of LD50 for human WI38 cells to LD50 for human MDA-MB-468 cells; format: toxicity; conditions: WI38 cells and MDA-MB-468 cells, read-out: Selectivity Index; procedure, shortened: as §8
MDA-MB-468 [23] = experiment: Induction of DNA fragmentation in human MDA-MB-468 cells assessed as formation of polynuclear fragmentation at 40 to 60 uM incubated for 12 hrs by DAPI staining based fluorescence microscopic method; format: functional, cell-based; procedure, shortened: as §3
MDA-MB-468 [24] = experiment: Induction of apoptosis in human MDA-MB-468 cells assessed as increase in apoptotic cells incubated for 24 hrs by annexin V-FITC and PI staining based flow cytometric analysis; format: functional, cell-based; procedure, shortened: as §4
MDA-MB-468 [25] = experiment: Disruption of mitochondrial membrane potential in human MDA-MB-468 cells assessed as shift of fluorescence from red to green by JC1 staining based fluorescent microscopic method; format: functional, cell-based; procedure, shortened: as §7
MDA-MB-468 [26] = experiment: Induction of DNA fragmentation in human MDA-MB-468 cells assessed as apoptotic cells at 60 uM incubated for 12 hrs by DAPI staining based fluorescence microscopic method relative to control; format: functional; procedure, shortened: as §3

For `CN(C)c1ccc(/C=C/C(=O)c2ccc(OCc3cn([C@@H]4O[C@H](CO)[C@@H](O)[C@H](O)[C@H]4O)nn3)cc2)cc1`, the Activity (MDA-MB-468 [1]) was “Active”, the Activity (MDA-MB-468 [2]) was 62% and the Activity (MDA-MB-468 [3]) was “Active”. The Activity (MDA-MB-468 [4]) was “Active”, the Activity (WI-38) was “Non-Toxic” and the Activity (MCF7 [5]) was 67%. For the same molecule, the Activity (MDA-MB-468 [6]) was “Active”, the Activity (MCF7 [7]) was “Active” and the CC50 at 24 h [8] was 59 µM. The Activity (MCF7 [9]) was “Dose-dependent effect”, the CC50 (MDA-MB-468 [10]) was 28 µM and the Activity (MDA-MB-468 [11]) was 60%. For the same molecule, the Activity (MCF7 [12]) was “Dose-dependent effect”, the Activity (MCF7 [13]) was “Dose-dependent effect” and the Activity (MDA-MB-468 [14]) was “Dose-dependent effect”. For the same molecule, the Activity (MCF7 [15]) was “Active”, the selectivity ratio [16] was 1.9 and the Activity (MDA-MB-468 [17]) was “Active”. The Activity (MCF7 [18]) was “Active”, the Activity (MCF7 [19]) was 78% and the Activity (MCF7 [20]) was 63%. The CC50 (MCF7 [21]) was 31 µM, the selectivity ratio [22] was 2.11 and the Activity (MDA-MB-468 [23]) was “Active”. For the same molecule, the Activity (MDA-MB-468 [24]) was “Dose-dependent effect”, the Activity (MDA-MB-468 [25]) was “Dose-dependent effect” and the Activity (MDA-MB-468 [26]) was 72%.
